In ChEMBL document CHEMBL4622866, “Synthesis, biochemical evaluation, and molecular modeling of organophosphate-coumarin hybrids as potent and selective butyrylcholinesterase inhibitors” (Bioorg Med Chem Lett, 2020):
Calls of active or inactive are those of the source. No cut-off for these calls is given here.

Assays:
Cholinesterase = Cholinesterase (Equus caballus, UniProt P81908); assay: Inhibition of equine BChE using butyrylthiocholine as substrate measured after 15 sec by Ellman's method
In short: (§1)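 Ellman assay scaled to 120 μL reactions, with no enzyme–inhibitor pre-incubation. Activity read after 15 s of enzyme exposure. Inhibitor stocks were made in methanol and diluted into buffer; some values were determined in 2% DMSO. IC50 values are reported as mean with standard deviation.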

[1] = target: Cholinesterase (Equus caballus) (UniProt P81908); assay: Inhibition of equine BChE at 34 uM using butyrylthiocholine as substrate measured after 15 sec by Ellman's method relative to control
Chain of Cholinesterase (Equus caballus) (P81908 whole entry): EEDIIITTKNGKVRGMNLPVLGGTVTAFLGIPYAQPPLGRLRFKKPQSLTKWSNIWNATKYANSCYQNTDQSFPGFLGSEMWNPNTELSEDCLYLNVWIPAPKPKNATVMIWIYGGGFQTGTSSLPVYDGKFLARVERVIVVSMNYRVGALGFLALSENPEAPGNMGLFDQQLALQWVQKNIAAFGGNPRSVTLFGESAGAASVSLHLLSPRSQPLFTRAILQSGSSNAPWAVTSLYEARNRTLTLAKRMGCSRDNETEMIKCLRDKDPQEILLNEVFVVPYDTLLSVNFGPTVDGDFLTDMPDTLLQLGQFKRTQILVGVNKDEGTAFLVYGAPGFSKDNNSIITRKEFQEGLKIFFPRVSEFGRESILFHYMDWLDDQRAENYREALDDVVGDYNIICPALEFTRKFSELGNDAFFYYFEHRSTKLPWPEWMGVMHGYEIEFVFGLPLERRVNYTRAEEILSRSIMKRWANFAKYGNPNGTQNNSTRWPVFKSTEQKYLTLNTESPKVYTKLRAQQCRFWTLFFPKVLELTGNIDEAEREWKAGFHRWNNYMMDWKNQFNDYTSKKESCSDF
In short: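 Single-concentration Ellman screen (120 μL scale) at 34 μM inhibitor with 2% MeOH (v/v) vehicle. Activity read after 15 s of enzyme exposure, in triplicate, reported as mean. Expressed relative to a vehicle-only control reaction.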

[2] = Selectivity index, ratio of IC50 for electric eel AChE using acetylthiocholine as substrate measured after 15 sec by Ellman's method to IC50 for equine BChE using butyrylthiocholine as substrate measured after 15 sec by Ellman's method
[3] = target: Cholinesterase (Equus caballus) (UniProt P81908); assay: Time dependent inhibition of equine BChE
Acetylcholinesterase [4] = target: T1, Acetylcholinesterase (Electrophorus electricus, UniProt O42275); assay: Inhibition of electric eel AChE using acetylthiocholine as substrate measured after 15 sec by Ellman's method; in short: as §1
T1 sequence (O42275 whole entry): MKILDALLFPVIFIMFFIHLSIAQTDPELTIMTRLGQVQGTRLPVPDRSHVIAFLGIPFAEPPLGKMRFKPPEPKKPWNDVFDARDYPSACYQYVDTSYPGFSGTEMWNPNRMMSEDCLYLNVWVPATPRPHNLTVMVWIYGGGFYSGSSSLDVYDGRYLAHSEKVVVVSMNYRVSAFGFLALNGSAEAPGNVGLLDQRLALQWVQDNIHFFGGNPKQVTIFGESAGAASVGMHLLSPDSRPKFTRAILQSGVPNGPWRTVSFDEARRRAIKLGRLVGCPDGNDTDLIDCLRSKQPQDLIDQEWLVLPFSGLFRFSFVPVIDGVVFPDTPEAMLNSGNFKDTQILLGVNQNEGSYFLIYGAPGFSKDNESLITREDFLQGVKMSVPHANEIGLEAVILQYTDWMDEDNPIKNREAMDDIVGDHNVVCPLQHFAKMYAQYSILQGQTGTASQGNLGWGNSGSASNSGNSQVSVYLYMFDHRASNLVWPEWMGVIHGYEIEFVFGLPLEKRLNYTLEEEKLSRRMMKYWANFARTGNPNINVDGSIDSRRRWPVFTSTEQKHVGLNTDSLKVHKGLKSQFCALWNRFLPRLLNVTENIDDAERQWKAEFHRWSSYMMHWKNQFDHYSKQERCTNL

[5] = target: Cholinesterase (Equus caballus) (UniProt P81908); assay: Binding affinity to equine BChE assessed as observed rate constant
Acetylcholinesterase [6] = target: T1, Acetylcholinesterase; assay: Time dependent inhibition of electric eel AChE

Chain of Cholinesterase (P81908 whole entry): as the sequence (P81908 whole entry) above

Row | SMILES | IC50 (Cholinesterase) | further results
1 | CCOP(=S)(OCC)Oc1ccc(Cc2cc3ccccc3oc2=O)cc1 | 53 µM | –
2 | CCS(=O)(=O)Oc1cccc2ccccc12 | 71.5 µM | –
3 | CCOP(=O)(OCC)Oc1cccc2oc(=O)c(Cc3ccccc3)cc12 | 0.363 µM | –
4 | CC(=O)CC(c1ccccc1)c1c(O)c2ccccc2oc1=O (stereo unspecified) | – | inhibition [1]: 10%
5 | CCOP(=O)(OCC)Oc1ccc(Cc2cc3ccccc3oc2=O)cc1 | 30.2 µM | Ratio IC50 [2]: 3; inhibition [3]: Active; IC50 (Acetylcholinesterase [4]): 30.2 µM
6 | CCOP(=S)(OCC)Oc1c(C(CC(C)=O)c2ccccc2)c(=O)oc2ccccc12 (racemic) | > 100 µM | K [5]: 8400 M⁻¹ s⁻¹
7 | CCOP(=O)(OCC)Oc1c(C(CC(C)=O)c2ccccc2)c(=O)oc2ccccc12 (racemic) | 11.2 µM | TDI (Acetylcholinesterase [6]): Not Active; TDI [3]: Active; K [5]: 142000 M⁻¹ s⁻¹
8 | CCOP(=O)(OCC)Oc1cccc2ccccc12 | 54 µM | –
9 | O=c1oc2cccc(O)c2cc1Cc1ccccc1 | > 700 µM | –
10 | CCCCOP(=O)(OCCCC)Oc1c(C(CC(C)=O)c2ccccc2)c(=O)oc2ccccc12 (racemic) | 1.52 µM | TDI (Acetylcholinesterase [6]): Not Active; TDI [3]: Active
11 | O=c1oc2ccccc2cc1Cc1ccc(O)cc1 | 51.2 µM | –
12 | O=c1oc2cccc(O)c2cc1Cc1ccc(O)cc1 | 32 µM | –
